Screening results from PubChem.
Hits are enriched below; roughly 0.85% of the tested compounds scored in any of these assays.
CRFBP-R2 agonist: agonists of human CRF-binding protein/CRF-R2 receptor complex; HEK293 CRF-R2/CRF-BP, calcium dye fluorescence (FLIPR); percent of saturating CRF peptide response; activation, % at 13.2 µM; actives 0.46% (n = 350,000);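 active = activation of at least 50%, plus an integration ratio under a set limit after plate pattern correction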;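 also: plate controls were neutral control wells without compound for no effect and CRF at EC100 for full effect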
OXTR potentiator: potentiators of human oxytocin receptor; P30559; CHO-OTR cells, Fluo-8 calcium fluorescence, potentiator mode; 0% = oxytocin EC15, 100% = EC100; activation, % at 3 µM; actives 0.061% (n = 320,000);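 active = activation above that plate's cutoff, the mean activation of tested compounds plus 3 SD, cut at about 6.6% in these data, passing the limit was not always enough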;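 also: 100% uses oxytocin at 75 nM as the full agonist control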
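Dosing: Single dose, 3.0 µM nominal final compound concentration | Material: Human OTR in CHO cells | Technique: Kinetic Fluo-8 calcium fluorescence | Benchmarks: EC15 oxytocin alone as 0%, 75 nM oxytocin as 100% | Probe or stimulus: Oxytocin at about EC15, sub-maximal agonist stimulus | Incubation: Compound 6 min at room temperature before oxytocin, 100 s read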
TRPML3 agonist: activates the human TRPML3 channel. AID 1448. actives 0.29% (n = 220,000). HEK293 TRPML3-YFP, Fluo-8 calcium fluorescence; 100% = the carbachol control signal. Q8TDD5. activation, % at 3 µM;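 active = activation above its plate's cutoff, the mean activation of the plate's test wells plus 3 SD, cut at about 12% in these data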;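 also: 0% = DMSO only wells and 100% = carbachol wells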
Target sequence (Q8TDD5 whole entry, looked up): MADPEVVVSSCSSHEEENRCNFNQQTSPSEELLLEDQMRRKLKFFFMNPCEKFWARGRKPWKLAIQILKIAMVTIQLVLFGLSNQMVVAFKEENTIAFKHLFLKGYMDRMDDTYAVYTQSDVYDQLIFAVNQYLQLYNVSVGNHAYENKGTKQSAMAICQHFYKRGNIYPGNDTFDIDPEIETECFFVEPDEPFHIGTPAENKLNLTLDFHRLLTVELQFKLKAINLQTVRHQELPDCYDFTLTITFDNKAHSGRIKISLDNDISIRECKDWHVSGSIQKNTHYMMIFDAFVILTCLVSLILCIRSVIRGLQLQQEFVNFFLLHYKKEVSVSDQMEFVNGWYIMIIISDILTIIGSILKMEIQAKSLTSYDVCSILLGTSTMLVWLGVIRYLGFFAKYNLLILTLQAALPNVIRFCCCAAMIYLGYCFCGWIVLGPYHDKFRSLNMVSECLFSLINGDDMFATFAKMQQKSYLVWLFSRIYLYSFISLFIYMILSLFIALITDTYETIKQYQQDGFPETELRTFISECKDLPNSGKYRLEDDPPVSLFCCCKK
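Test system: HEK293 cells stably carrying human TRPML3-YFP; Doses: single dose, 3 µM final nominal compound, 0.3% DMSO final; Schedule: dye loading 1 h 37 °C then 30 min ambient, 125 s read; Technique: Fluo-8 calcium fluorescence; Benchmarks: high control carbachol 87 µM, low control DMSO.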
zfTRPN1 agonist: activates the zebrafish TRPN1 channel; activation, % at 3 µM; actives 0.18% (n = 220,000); HEK293 zebrafish TRPN1-YFP, Fluo-8 calcium fluorescence; 100% = response to 87 µM carbachol; AID 1424;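 active = activation above its plate's cutoff, the mean activation of test wells on that plate plus 3 SD, cut at about 19% in these data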;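 also: 0% = DMSO alone and 100% = 87 µM carbachol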
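Material – zebrafish TRPN1-YFP in HEK293 cells · Doses – 3 µM single point · Schedule – dye 1 h 37 °C plus 30 min RT · Signal – Fluo-8 calcium fluorescence, excitation 470-495 nm, emission 515-575 nm · Read-out – % activation versus carbachol response · Control set – carbachol high, DMSO low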
V1aR counter: counter-screen for oxytocin receptor agonists: human V1a receptor agonists | P37288 | CHO-V1R cells, Fluo-8 calcium fluorescence, agonist mode; 0% DMSO, 100% 3 nM vasopressin | activation, % at 3 µM | actives 0.25% (n = 320,000);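 active = activation above the mean activation of all tested compounds plus 3 SD, per screening run, cut at about 20% in these data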;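 also: signal is peak over basal fluorescence ratio across a 100 second FLIPR read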
OXTR ag: human OXTR agonism; AID 2435; P30559; CHO-OTR cells, Fluo-8 calcium fluorescence; normalized: DMSO 0%, oxytocin 100%; actives 0.32% (n = 320,000); activation, % at 3 µM;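 active = activation above the mean of all tested compounds plus 3 SD, cutoff set per screening run, cut at about 20% in these data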;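 also: peak over basal fluorescence ratio from a 100 s FLIPR kinetic read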
Starred values were filed as active, the others as inactive; x = not tested or not shown; ! = a repeat was not active.

SMILES	CRFBP-R2 agonist	OXTR potentiator	TRPML3 agonist	zfTRPN1 agonist	V1aR counter	OXTR ag
CC1(C)CC(=O)C2=C(C1)Nc1ccccc1NC2	55*	-4	0	1	3	4
c1ccc2nc(-c3ccc(N4CCOCC4)cc3)ccc2c1	3	-1	1	0	1	1
Cc1cccc2cc3c(N)c(C(=O)Nc4ccc(N5CCOCC5)cc4)sc3nc12	0	-13	1	3	11	14
COc1cc(/C=C/C(O)=C/C(=O)/C=C/c2ccc(O)cc2)ccc1O	113*	-11	x	x	21*	22*
O=C(Cn1ncn2c(cc3ccccc32)c1=O)NCCCc1ccccc1	1	-8	x	x	1	0
Cc1nn(C)c(C)c1N1C(=O)c2cccc3c(Br)ccc(c23)C1=O	-3	-16	0	3	6	7
CCCCCCn1c(=O)[nH]c2nc3cc(N)ccc3nc2c1=O	275*	-12	46*	37*	74*	96*
CCOCc1nnc(NC(=O)C2c3ccccc3Oc3ccccc32)s1	31	-11	7	16	22*	30*
CCOc1ccc(CCNC(=O)COC(=O)CNS(=O)(=O)c2ccc(NC(C)=O)cc2)cc1OCC	1	-5	x	x	-1	0
C(=Cc1cnc2ccccc2n1)c1ccc2c(c1)OCO2	100*	x	x	x	x	x
Cc1ccc(C(=O)NCCOc2ccc(Cl)cc2)cc1	1	6	x	x	-2	-1
COCCN(C(=O)c1cccc(-n2cnnn2)c1)c1c(N)n(CC(C)C)c(=O)[nH]c1=O	-1	-2	x	x	0	1
O=C(COC(=O)CC(c1ccccc1)c1ccccc1)NCc1ccc(Cl)cc1	160*	-9	0	-1	1	1
c1ccc(CNc2nc(NCc3ccccc3)c3ccccc3n2)cc1	27	-19	7	16	21*	28*
CCCN1C=CC(=C/C=C(\C#N)C(=O)OCC)C=C1	x	-15	15*	19*	49*	62*
O=C(NNC(=S)Nc1cccc(C(F)(F)F)c1)c1ccc(Cl)cc1Cl	54*	-10	3	2	5	7
Cc1ccc(CNC(=O)C2CCCN(S(=O)(=O)c3ccc(-n4cnnn4)cc3)C2)cc1 (configuration not stated)	-1	-9	x	x	0	2
COc1cccc2c1C(=O)c1c(O)c3c(c(O)c1C2=O)C[C@@](O)(C(=O)CO)C[C@@H]3OC1CC(N)C(O)C(C)O1 (some centres not stated)	74*	x	x	x	x	x
N=c1oc2c3c4c(cc2cc1C(=O)Nc1ccccc1)CCCN4CCC3	271*	-21	1	3	60*	112*
CC1(C)CC2(OC2c2ccccc2)C(=O)c2ccccc21 (configuration not stated)	-2	x	x	x	x	x
Cc1cc(=O)oc(C)c1C(=O)Nc1ccc2ncccc2c1	78*	-8	1	3	1	2
CCCCCCN1C[C@H](O)[C@@H](n2cc(COC(=O)c3ccccc3)nn2)C[C@@H]1c1ccc(Cl)cc1	3	x	x	x	x	x
CSCCC(NC(=O)c1ccco1)C(=O)OCc1cc([N+](=O)[O-])cc2c1OCOC2 (configuration not stated)	56*	-6	2	0	3	0
CCOCCCn1c(SCc2nc3ccccc3s2)nc2ccccc2c1=O	51*	-4	0	-1	0	0
Cc1noc(C)c1COc1ccccc1C(=O)N(C)Cc1ccc(C(C)(C)C)cc1	0	-9	x	x	13	2
SMILES	CRFBP-R2 agonist	OXTR potentiator	TRPML3 agonist	zfTRPN1 agonist	V1aR counter	OXTR ag
CCOc1ccc(NS(=O)(=O)c2ccc(C(=O)NCC(c3cccs3)N3CCOCC3)cc2)cc1 (configuration not stated)	61*	-21	x	x	26*	26*
Cc1ccccc1N1C(=O)c2cccc3c(N(C)CCO)ccc(c23)C1=O	159*	-15	18*	26*	24*	25*
O=[N+]([O-])c1ccc(O)c(/C=N\N=C2c3ccccc3-c3ccccc32)c1	84*	-16	1	0	6	10
O=S(=O)(c1cnc(Cl)c(Cl)c1)N1CCc2ccccc21	-1	-5	16*	-2	-1	-3
COc1ccc(C2=CSC3=NCCN23)cc1Br	4	3	x	x	0	1
CCOc1ccc(C(C(=O)NC2CCCC2)N(Cc2ccccc2)C(=O)c2nsc(Cl)c2Cl)cc1 (configuration not stated)	5	-7	1	0	2	-1
CCC1CN(C(=O)N2CCC(C(=O)NCc3ccc(OC)cc3OC)CC2)c2ccccc2O1 (configuration not stated)	-1	-11	x	x	4	2
O=C(CCN1CCC(c2cccs2)=N1)c1cccs1	69*	-10	1	3	1	0
CC(=O)c1ccc(N2CCN(C(=O)c3ccc(Cn4c(=S)[nH]c5ccc(N6CCOCC6)cc5c4=O)cc3)CC2)cc1	3	-9	0	0	0	-1
Cc1nn(C)c(C(=O)N/N=C/c2cccnc2)c1Br	2	2	x	x	2	0
Cc1cccc(Cc2cnc(N3C(=N)SC(C)C3=O)s2)c1 (configuration not stated)	-1	-6	2	1	0	-1
COc1cc(CC(=O)OCC(=O)NC2CCCCC2C)cc(OC)c1OC (configuration not stated)	-1	-2	x	x	0	0
CC(C)CC(NC(=O)c1ccccc1)C(=O)N/N=C/c1ccco1 (configuration not stated)	178*	2	7	2	3	1
Cc1ccc2c(CC(=O)NCC(=O)Nc3c(C)cccc3C)coc2c1	0	-3	x	x	-1	-2
